Reference: EPA's CvTdb concentration-time database

How the values were obtained:
human = experiment: amount in urine after dosing (umol)
Procedure, shortened: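 Concentration-versus-time or amount-versus-time points were compiled from published in vivo toxicokinetic studies and from two structured collections. The studies were found by PubMed searching, classifier screening and manual review. Points were mostly digitised from plot screenshots with WebPlotDigitizer, otherwise copied from tables, and kept in the reported units. Dose, route, subject details and medium were curated by hand from each paper, and sampling and analytical methods follow each source and were often unreported.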

Rat [1] = experiment: concentration in liver after dosing; conditions: 3 h; dosed: Potassium Perfluorobutane Sulfonate; 20 mg/kg; oral; Male; Harlan Sprague Dawley
Rat [2] = experiment: concentration in kidney after dosing; conditions: 6 h; dosed: Potassium Perfluorobutane Sulfonate; 20 mg/kg; oral; Female; Harlan Sprague Dawley

CC(C)(C)O [tert-butyl alcohol]
amount in urine, human, inhalation, duration: 4 hr
Conditions | dosed: ethyl tert-butyl ether | dosed: methyl tert-butyl ether
0 h, 4.5 ppm | – | 0.221
0 h, 40.6 ppm | 2.39 | –
0.1079 h, 38.7 ppm | – | 6.16
2 s, 4.5 ppm | 0.655 | –
5.895 h, 40.6 ppm | 5.98 | –
5.968 h, 4.5 ppm | 1.15 | –
6.052 h, 4.5 ppm | – | 0.993
6.07 h, 38.7 ppm | – | 7.53
11.89 h, 40.6 ppm | 5.18 | –
11.9 h, 4.5 ppm | – | 0.993
11.92 h, 38.7 ppm | – | 6.16
12.14 h, 4.5 ppm | 0.764 | –
17.89 h, 40.6 ppm | 3.59 | –
18.05 h, 4.5 ppm | 0.545 | 0.221
18.09 h, 38.7 ppm | – | 4.11
23.89 h, 40.6 ppm | 1.59 | –
23.9 h, 4.5 ppm | – | 0.221
23.95 h, 38.7 ppm | – | 2.74
24.02 h, 4.5 ppm | 0.545 | –
29.89 h, 40.6 ppm | 1.39 | –
30.05 h, 4.5 ppm | – | 0.221
30.12 h, 38.7 ppm | – | 4.11
30.19 h, 4.5 ppm | 0.273 | –
35.9 h, 4.5 ppm | – | 0.11
35.97 h, 38.7 ppm | – | 2.74
36.11 h, 40.6 ppm | 0.598 | –
42.11 h, 40.6 ppm | 0.598 | –
42.14 h, 38.7 ppm | – | 0.685
48.11 h, 40.6 ppm | 0.797 | –
48.29 h, 4.5 ppm | 0.0545 | –
54.17 h, 38.7 ppm | – | 0.685
71.95 h, 38.7 ppm | – | 0.685
72.05 h, 40.6 ppm | 0.199 | –

human, dosed: methyl tert-butyl ether, oral
Conditions | amount in urine
0 h, 5 mg | 0.0137
5.859 h, 15 mg | 0.646
6.163 h, 5 mg | 0.274
12.01 h, 5 mg | 0.233
12.04 h, 15 mg | 0.568
17.9 h, 15 mg | 0.329
18.18 h, 5 mg | 0.123
24.08 h, 15 mg | 0.292
24.24 h, 5 mg | 0.0548
29.94 h, 15 mg | 0.214
30.19 h, 5 mg | 0.0685
36.12 h, 15 mg | 0.136
36.25 h, 5 mg | 0.0548
41.98 h, 15 mg | 0.138
42.1 h, 5 mg | 0.0137
48.05 h, 15 mg | 0.101
54.02 h, 15 mg | 0.143

O=S(=O)([O-])C(F)(F)C(F)(F)C(F)(F)C(F)(F)F.[K+] [Potassium Perfluorobutane Sulfonate]
Conditions | concentration in kidney [ng/g] | concentration in liver [ng/g]
Rat [1] | – | 80000
Rat [2] | 587 | –
